Each structure is given as a SMILES string. “And” between values parts separate entries of the source, which are not always exact repeats. Equal entries are not always repeated.

The first test has as its target T1, Mitochondrial carnitine/acylcarnitine carrier protein (Rattus norvegicus) (UniProt P97521).
T1 sequence (whole entry): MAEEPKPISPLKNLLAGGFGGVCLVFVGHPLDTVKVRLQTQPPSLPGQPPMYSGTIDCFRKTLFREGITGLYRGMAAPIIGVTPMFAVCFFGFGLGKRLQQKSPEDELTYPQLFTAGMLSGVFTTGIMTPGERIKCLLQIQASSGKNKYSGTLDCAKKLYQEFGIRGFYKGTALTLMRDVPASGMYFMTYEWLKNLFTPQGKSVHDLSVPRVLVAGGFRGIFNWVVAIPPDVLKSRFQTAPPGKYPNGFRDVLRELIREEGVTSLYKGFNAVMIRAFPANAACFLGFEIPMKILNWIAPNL
Description: Affinity of compound towards the carnitine/acylcarnitine translocase was determined by monitoring the efflux of [14C]L-carnitine from isolated rat heart mitochondria at 3 mM conc. An outline of the steps:
(§1)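 Isolated rat heart mitochondria (differential centrifugation) in 200 mM D-mannitol/50 mM Tris-HCl pH 7.4 with rotenone, oligomycin and antimycin A were loaded with l-carnitine plus [14C]-l-carnitine for 3 min at 28 °C, then washed. Compound at 3 or 50 mM, or water control, was added; efflux ran 1 min on ice and was quenched with mersalyl. Supernatant was scintillation-counted, and % efflux was calculated against control and total radioactivity. Mean of three.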
The molecule `C[N+]1(C)C[C@H](O)C[C@H]1C(=O)O` showed an Experimental DPM of 4930, a Total DPM of 12200 and a Trans of 3.16%.
The like results for `C[N+](C)(C)[C@@H]1CCCC[C@H]1C(=O)O` were, in that order, 4170, 10900 and 0%.
On the same counts, the results for `C[N+]1(C)CCCC(C(=O)O)C1` (stereo not given) are 4030, 10900 and 0%.
On the same counts, the results for `C[N+]1(C)CCCCC1C(=O)O` (stereo not given) are 3850, 10900 and 0%.
The molecule `C[N+]1(C)CCC[C@H]1C(=O)[O-]` had a Total DPM of 12200 and a Trans of 3.17%.
For the molecule `C[N+](C)(C)CC(O)CC(=O)[O-]` (stereo not given), the Experimental DPM came out at 11800, the Total DPM was 12200 and the Trans came to 94.2%.

Another test addresses T1, Mitochondrial carnitine/acylcarnitine carrier protein (Rattus norvegicus). Description: Affinity of compound towards the carnitine/acylcarnitine translocase was determined by monitoring the efflux of [14C]L-carnitine from isolated rat heart mitochondria. The essentials:
as §1
On to `O=C(O)C1CCCCN1` (stereo not given), for which the Experimental DPM was determined as 4280.
In the case of `O=C(O)[C@@H]1CCCN1`, the Experimental DPM came to 5050.
On the same count and under the same terms, the same measure for `O=C(O)C1CCCNC1` (stereo not given): 4130; for `O=C(O)[C@@H]1C[C@@H](O)CN1`: 5350.
Still for that read-out and setting: as for `C[N+]1(C)CCC[C@H]1C(=O)[O-]`, the figure is 5570; as for `CCCCCCCCCCCCCCCC(=O)OC(CN)CC(=O)O` (stereo not given), 3470.
Same read-out and setting: as for `NCC(O)CC(=O)O` (stereo not given), the figure is 4220.
With `CCCCCCCCCCCCCCCC(=O)O[C@@H]1C[C@@H](C(=O)O)[N+](C)(C)C1`, the Experimental DPM is 5890 and 8870.

For the origin of these results see ChEMBL document CHEMBL1123190, “Synthesis and biological evaluation of cyclic analogues of 1-carnitine as potential agents in the treatment of myocardial ischemia” (J Med Chem, 1986).
